# Source: PubChem (Johns Hopkins Ion Channel Center)
# Shown are actives, neighbours in structure and some others; about 3.7% of the full set was active somewhere.
# Kir21 block: blocks the mouse Kir2.1 inward-rectifier potassium channel. P35561. HEK293-Kir2.1, FluxOR thallium flux fluorescence; active compounds read low. 310,000 compounds, 0.85% hits. B-score at 10 µM;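 active = fluorescence ratio B-score at or below minus 3 SD of library scores, with starting-brightness B-score within 2 SD, cut at about -4.2 in these data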;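 note: channel flux triggered by added potassium and thallium sulfate stimulus; B-score of peak minus minimum fluorescence over baseline after thallium stimulus; more negative B-score means stronger Kir2.1 block with less thallium influx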
# hERG protect: hERG (human) protection from proarrhythmic block; CHO-hERG, FluxOR thallium flux, dofetilide IC70 present; activation (rescue from dofetilide block), less the hit threshold, % at 10 µM; 310,000 compounds, 0.51% hits; AID 1511;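 active = activation above the mean of controls blocked by dofetilide plus 5 SD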;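 note: thallium influx through hERG after potassium depolarization seen as dye fluorescence rise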
# KCNQ1 act: potentiates or activates the human KCNQ1 potassium channel; CHO-K1 KCNQ1, thallium flux FluxOR fluorescence; active compounds read high; B-score at 10 µM; 310,000 compounds, 0.35% hits; AID 2648;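 active = fluorescence ratio B-score, a plate-corrected score, at least three library SD, with initial intensity B-score within 5 SD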
#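 assay system = CHO-K1 cells stably expressing KCNQ1 | medium = assay buffer, equal DMSO in all wells | timing = 37 °C overnight plating, 90-min dark dye load, 20-min compound pretreatment | measured by = kinetic FluxOR thallium fluorescence, 10-s 1-Hz baseline, 110-s post-stimulus read | measure = fluorescence change relative to baseline, converted to B score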
# KCNK9 inh: blocks the human KCNK9 two-pore domain potassium channel | Q9NPC2 | HEK293 KCNK9, FluxOR thallium flux fluorescence; active compounds read low | B-score at 10 µM | 310,000 compounds, 1.2% hits | AID 488922;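 active = ratio B-score over 3 SD below the library mean, with starting fluorescence within 5 SD of its mean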;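 note: negative B-score means less thallium flux so channel inhibition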
# Target sequence (Q9NPC2 whole entry, looked up, the tested form may be a part): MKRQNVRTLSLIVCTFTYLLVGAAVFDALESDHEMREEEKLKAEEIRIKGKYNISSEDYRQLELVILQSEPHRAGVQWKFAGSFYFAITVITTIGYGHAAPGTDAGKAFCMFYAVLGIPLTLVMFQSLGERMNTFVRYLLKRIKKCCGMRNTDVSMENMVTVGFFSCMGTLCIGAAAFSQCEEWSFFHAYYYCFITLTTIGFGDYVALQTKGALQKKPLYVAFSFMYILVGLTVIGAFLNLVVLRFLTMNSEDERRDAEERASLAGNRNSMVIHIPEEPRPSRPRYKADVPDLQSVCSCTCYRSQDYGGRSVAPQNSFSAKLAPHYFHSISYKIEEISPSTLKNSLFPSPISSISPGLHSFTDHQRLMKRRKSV
# KCNK3 inh: human KCNK3 channel inhibition, primary screen | AID 602410 | O14649 | B-score at 10 µM | CHO-KCNK3 thallium flux, FluxOR fluorescence; active compounds read low | 340,000 compounds, 0.84% hits;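 active = B-score under library mean minus 4 SD, starting fluorescence ratio at most library mean plus 5 SD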;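 note: more negative B-score means stronger inhibition of thallium flux through KCNK3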
# KCNQ1 block: blocks the human KCNQ1 potassium channel. P51787. B-score at 10 µM. CHO-K1 KCNQ1, FluxOR thallium flux fluorescence; active compounds read high. AID 2642. 310,000 compounds, 1.3% hits;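 active = compounds whose thallium flux B-score, printed positive for inhibition, exceeds three library SD while starting fluorescence stays within three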;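 note: channel opened by potassium depolarization with thallium stimulus after 20 min compound exposure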
# KCNK3 confirm: confirmation of human KCNK3 two-pore domain potassium channel inhibitors. ratio percent of control, % at 10 µM. CHO-KCNK3 thallium flux, FluxOR fluorescence; 0% buffer, 100% carvedilol maximal block. 2,400 compounds, 99% hits. shares compounds with KCNK3 inh;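 active = ratio percent of control, averaged over triplicates, above buffer control mean plus 5 SD, cut at about 64% in these data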;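 note: ratio is the fluorescence rise from min to max over baseline after thallium stimulus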
# KCNK3 uninduced: counter-screen for KCNK3 inhibitors: effect in non-induced cells. 2,400 compounds, 40% hits. non-induced KCNK3 parental cells, FluxOR thallium flux; active compounds read low. thallium flux ratio (lower = more inhibition) at 10 µM. shares compounds with KCNK3 inh;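 active = thallium flux ratio, averaged over three wells, more than 5 SD below the buffer control mean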;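 note: host cells are CHO cells without KCNK3 induction; ratio is peak minus trough fluorescence over baseline then normalized to buffer controls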
# Active calls of the source: *; i = inactive; nt = not tested or not shown.
SMILES,Kir21 block,hERG protect,KCNQ1 act,KCNK9 inh,KCNK3 inh,KCNQ1 block,KCNK3 confirm,KCNK3 uninduced
O=C(C1CCCCC1)N1CCN(c2ccnc3cc(Cl)ccc23)CC1,0.48,-21,i,i,-8.8*,i,115*,i
CCc1cccc(OCC(=O)Nc2ccccc2N2CCCC2)c1,-0.31,-10,i,i,-9.1*,i,120*,0.16*
CCOC(=O)c1cnn(-c2ncnc3sc4c(c23)CCC4)c1N,-0.68,-10,i,i,i,i,nt,nt
CCN(CC)S(=O)(=O)c1ccc2[nH]c(=O)cc(C(=O)NCC3CCCO3)c2c1 (configuration not stated),0.18,-10,i,i,i,i,nt,nt
CC1=C(C(=O)OCc2ccccc2)C(c2cccc3ccccc23)NC(=O)N1CCCC(=O)O (configuration not stated),nt,nt,nt,nt,i,nt,nt,nt
c1ccc(-c2nc(-n3nc4ccccc4n3)nc3ccccc23)cc1,1.3,-14,i,-7.9*,-14*,i,88*,0.15*
COc1cc(/C=C2\C(=O)N(c3ccc(NC(C)=O)cc3)N=C2c2ccccc2)ccc1O,-2.5,-17,i,i,i,i,nt,nt
COc1ccc(CCNc2ncnc3[nH]ncc23)cc1OC,1.6,-14,i,i,i,i,nt,nt
O=C(NCC1CCCO1)C(=O)NCC(c1ccco1)N1CCN(c2ccccc2)CC1 (configuration not stated),-1,-6,i,i,i,i,nt,nt
COc1cc(/C=C(\C#N)c2nc3ccccc3[nH]2)cc(OC)c1O,-7,-16,i,i,-16*,i,0,i
COc1cccc(NC(=O)COC(=O)c2c3c(nc4ccccc24)CCC(C)C3)c1 (configuration not stated),-1.4,-22,i,i,-10*,i,96*,i
CCN(CC)c1nc2ccccc2nc1C(C#N)C(=O)NCCc1ccccc1 (configuration not stated),-0.59,-16,i,i,i,i,nt,nt
CC1(C)Cc2c(sc3c2c(=N)n(Cc2ccco2)c(=O)n3Cc2ccccc2)CO1,-2.2,-7,i,i,i,i,nt,nt
Cc1ccccc1NC(=O)CCN1CCN(CCO)CC1,1.1,-10,i,i,i,i,nt,nt
CN(C)c1cccc(C(=O)OCc2cc(=O)oc3cc(O)ccc23)c1,0.88,-16,i,i,-9*,i,113*,i
Cc1onc(-c2ccccc2)c1-c1csc(COc2ccccc2)n1,1.1,-12,i,-7.8*,-12*,i,96*,0.14*
CC(C)(C)NC(=O)COC(=O)c1ccc2c(c1)C(=O)N(Cc1ccco1)C2=O,0.02,-13,i,i,i,i,nt,nt
Cc1cccc(C(CC(=O)NCc2ccco2)c2ccccc2)c1O (configuration not stated),0.01,-18,i,i,-9*,i,110*,i
O=C(NNC(=O)c1ccc(Br)s1)c1ccc(F)c(S(=O)(=O)N2CCOCC2)c1,nt,nt,nt,nt,i,nt,nt,nt
C[C@H](CO)N1C[C@H](C)[C@@H](CN(C)CC2CCCCC2)Oc2c(NC(=O)C3CC3)cccc2C1=O,nt,nt,nt,nt,-12*,nt,104*,i
COC(=O)C(CC(C)C)N1CCC(=O)c2ccccc2S1(=O)=O (configuration not stated),0.59,-6,i,i,i,i,nt,nt
Cc1sc2ncnc(N3CCN(S(=O)(=O)c4ccc(F)cc4)CC3)c2c1C,-0.92,-11,i,i,-11*,i,124*,0.16*
CCOc1ccc(NC(=S)Nc2ccc(OCC)cc2)cc1,-0.03,-21,i,i,i,i,nt,nt
COc1cccc(NC(=O)CN(C)C(=O)c2cc(-c3ccc(F)cc3)nc3ccccc23)c1,0.93,-25,i,i,-9.3*,i,133*,0.11*
Cc1nn(-c2ccccc2)c(C)c1/C=N/NC(=O)c1cc(-c2ccc(Cl)s2)[nH]n1,-0.08,-27,i,i,-12*,i,131*,i
SMILES,Kir21 block,hERG protect,KCNQ1 act,KCNK9 inh,KCNK3 inh,KCNQ1 block,KCNK3 confirm,KCNK3 uninduced
COc1ccc(CN(CCC(c2ccccc2)c2ccc(OC(C)C)cc2)C(=O)CCl)cc1OC (configuration not stated),0.23,-5,i,i,i,i,nt,nt
CCOc1ccc(NC(=O)CN(C)C(=O)c2ccccc2OCCOc2ccccc2)cc1OCC,nt,nt,nt,nt,i,nt,nt,nt
COc1ccc(/C(C)=N/N2C(=O)c3ccccc3NC2c2ccc(O)c(OC)c2)cc1 (configuration not stated),0.27,-12,i,i,-9.3*,i,99*,i
O=C(CSc1nnc(-c2ccncc2)n1Cc1ccco1)Nc1ccccc1Cl,-2.7,-15,i,i,i,i,nt,nt
COc1ccc(CNc2oc(COc3ccccc3)nc2C#N)cc1,-0.79,-12,i,i,-8.9*,i,117*,0.16*
S=C(NCc1ccco1)N1CCN(C(c2ccccc2)c2ccccc2)CC1,1.5,-4,i,-7.8*,-12*,i,135*,0.15*
O=C(Cc1ccccc1)Nc1cccc(-c2nc3ncccc3o2)c1,-1.5,-2,i,i,-10*,i,64*,i
CCCCn1c(N)c(-c2nc3ccccc3s2)c2c([N+](=O)[O-])nn(CC)c(=O)c21,2,-6,i,i,-11*,i,122*,0.13*
CCSC1=C(C#N)C2(CCCCC2)C(C#N)=C(N)N1,-2.1,-21,i,i,i,i,nt,nt
O=C(Nc1nc(-c2cccs2)cs1)c1ccc(Cl)s1,0.93,4,i,i,-23*,i,86*,i
CN(C)S(=O)(=O)n1cnc(C(CCO)c2ncn(S(=O)(=O)N(C)C)c2CCCO)c1 (configuration not stated),nt,nt,nt,nt,i,nt,nt,nt
COc1cc(/C=C(\C#N)c2nc3ccccc3n2C)cc(OC)c1O,-4.5,-18,i,i,-9.4*,7*,118*,0.15*
Cn1c(=O)n(C)c2cc([N+](=O)[O-])c(N3CCN(CCO)CC3)cc21,0.26,-15,i,i,i,i,nt,nt
CCOC(=O)c1c(NC(=O)C(=O)N/N=C/c2ccc(OCC)cc2)sc2c1CCCCC2,-0.85,-10,i,i,i,i,nt,nt
Cc1ccc(S(=O)(=O)/C(C#N)=C/c2c(N3CCN(C)CC3)nc3ccccn3c2=O)cc1,0.14,-14,i,i,i,i,nt,nt
